Two molecules from ChEMBL document CHEMBL1142937, “Synthesis, affinity profile, and functional activity of muscarinic antagonists with a 1-methyl-2-(2,2-alkylaryl-1,3-oxathiolan-5-yl)pyrrolidine structure” (J Med Chem, 2007) can be followed below.

For test [1], the target named is Muscarinic acetylcholine receptor M3 (Cavia porcellus, UniProt Q8VH26). Description: (§1) Antagonist activity at muscarinic receptor M3 assessed as contraction of guinea pig ileum. The test is classed as functional, tissue-based. The note with it: read-out: pA2 (converted). Put shortly:
(§2)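 Isolated guinea pig tissue preparations (stimulated left atria, ileum, lung strips), run in vitro by a previously described protocol, with the ileum method slightly modified. Agonist dose–response curves were recorded before and after one or two antagonist concentrations. pKb = log(DR−1) − log[B], where DR is the ratio of agonist ED50 after/before antagonist. Some cases were expressed as pA2 from Schild plots constrained to slope −1.0.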

Test [2] addresses T1, Muscarinic acetylcholine receptor M1 (Homo sapiens, UniProt P11229).
T1 sequence (P11229 whole entry): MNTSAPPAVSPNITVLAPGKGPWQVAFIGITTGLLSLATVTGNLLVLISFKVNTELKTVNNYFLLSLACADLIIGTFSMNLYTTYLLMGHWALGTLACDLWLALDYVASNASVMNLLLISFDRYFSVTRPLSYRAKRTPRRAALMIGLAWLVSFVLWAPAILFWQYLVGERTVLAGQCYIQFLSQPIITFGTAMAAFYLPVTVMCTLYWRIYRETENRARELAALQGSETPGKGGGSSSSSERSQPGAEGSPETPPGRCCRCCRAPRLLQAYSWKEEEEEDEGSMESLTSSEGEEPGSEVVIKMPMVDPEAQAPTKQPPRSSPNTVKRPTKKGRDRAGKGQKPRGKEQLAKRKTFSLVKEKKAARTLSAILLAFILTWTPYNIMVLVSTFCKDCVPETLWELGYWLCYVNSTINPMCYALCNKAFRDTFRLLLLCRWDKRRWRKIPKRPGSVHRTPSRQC
The test is described as follows: Binding affinity to human cloned muscarinic receptor M1 expressed in CHO cells. In kind it is cell-based.

Test [3] relates to Muscarinic acetylcholine receptor M4, putative (Cavia porcellus). Description: Antagonist activity at putative muscarinic receptor M4 assessed as contraction of electrically-stimulated guinea pig lung strips. The following applies: filed as antagonist.
Test [4] addresses Muscarinic acetylcholine receptor M3 (Homo sapiens, UniProt P20309). The test is described as follows: Binding affinity to human cloned muscarinic receptor M3 expressed in CHO cells. The test is classed as cell-based.
Test [5] has as its system Muscarinic acetylcholine receptor M2 (Cavia porcellus). The test is described as follows: Antagonist activity at muscarinic receptor M2 assessed as contraction of electrically-stimulated guinea pig left atria. The note with it: filed as antagonist.
Test [6] has as its system Muscarinic acetylcholine receptor M1, putative (Oryctolagus cuniculus). The note with it: Vas deferens, filed as antagonist.
For test [7], the target named is T2, Muscarinic acetylcholine receptor M5 (Homo sapiens, UniProt P08912).
T2 sequence (P08912 whole entry): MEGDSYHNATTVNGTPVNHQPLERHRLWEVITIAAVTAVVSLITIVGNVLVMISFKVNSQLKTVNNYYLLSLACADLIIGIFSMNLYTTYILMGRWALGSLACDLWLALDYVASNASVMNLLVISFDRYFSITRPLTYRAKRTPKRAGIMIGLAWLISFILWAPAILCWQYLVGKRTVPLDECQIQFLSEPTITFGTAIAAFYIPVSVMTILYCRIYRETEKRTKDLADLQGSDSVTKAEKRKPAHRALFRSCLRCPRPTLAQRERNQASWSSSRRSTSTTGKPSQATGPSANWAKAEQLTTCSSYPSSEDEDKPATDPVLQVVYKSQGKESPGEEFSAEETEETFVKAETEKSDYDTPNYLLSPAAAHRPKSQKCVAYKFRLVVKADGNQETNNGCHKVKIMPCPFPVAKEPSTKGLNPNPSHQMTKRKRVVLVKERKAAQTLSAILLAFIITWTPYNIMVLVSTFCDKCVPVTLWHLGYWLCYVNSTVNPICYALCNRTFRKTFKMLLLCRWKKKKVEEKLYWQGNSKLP
Description: Binding affinity to human cloned muscarinic receptor M5 expressed in CHO cells. In kind it is cell-based. The method, boiled down:
(§3)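 Equilibrium radioligand binding on CHO cells expressing the cloned human muscarinic subtype. Affinity is reported as pKi.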

Test [8] addresses Muscarinic acetylcholine receptor M3 (Cavia porcellus) (UniProt Q8VH26). Described as §1. The test is classed as functional, tissue-based. The note with it: filed as antagonist. The method, boiled down:
as §2

Test [9] deals with T3, Muscarinic acetylcholine receptor M4 (Homo sapiens, UniProt P08173).
T3 sequence (P08173 whole entry): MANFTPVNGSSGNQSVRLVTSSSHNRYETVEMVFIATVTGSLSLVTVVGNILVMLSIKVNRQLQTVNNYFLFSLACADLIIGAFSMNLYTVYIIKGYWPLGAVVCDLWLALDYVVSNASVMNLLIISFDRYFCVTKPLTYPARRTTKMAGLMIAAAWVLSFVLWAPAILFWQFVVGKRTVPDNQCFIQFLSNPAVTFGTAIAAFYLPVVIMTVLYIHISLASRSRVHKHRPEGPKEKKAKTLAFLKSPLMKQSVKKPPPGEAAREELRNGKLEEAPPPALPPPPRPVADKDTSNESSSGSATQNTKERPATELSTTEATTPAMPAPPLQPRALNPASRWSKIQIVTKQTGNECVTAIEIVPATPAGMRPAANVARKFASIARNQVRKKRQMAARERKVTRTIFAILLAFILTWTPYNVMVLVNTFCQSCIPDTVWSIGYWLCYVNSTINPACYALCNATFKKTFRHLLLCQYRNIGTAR
Description: Binding affinity to human cloned muscarinic receptor M4 expressed in CHO cells. The test is classed as cell-based.

Test [10] concerns the target T4, Muscarinic acetylcholine receptor M2 (Homo sapiens, UniProt P08172).
T4 sequence (P08172 whole entry): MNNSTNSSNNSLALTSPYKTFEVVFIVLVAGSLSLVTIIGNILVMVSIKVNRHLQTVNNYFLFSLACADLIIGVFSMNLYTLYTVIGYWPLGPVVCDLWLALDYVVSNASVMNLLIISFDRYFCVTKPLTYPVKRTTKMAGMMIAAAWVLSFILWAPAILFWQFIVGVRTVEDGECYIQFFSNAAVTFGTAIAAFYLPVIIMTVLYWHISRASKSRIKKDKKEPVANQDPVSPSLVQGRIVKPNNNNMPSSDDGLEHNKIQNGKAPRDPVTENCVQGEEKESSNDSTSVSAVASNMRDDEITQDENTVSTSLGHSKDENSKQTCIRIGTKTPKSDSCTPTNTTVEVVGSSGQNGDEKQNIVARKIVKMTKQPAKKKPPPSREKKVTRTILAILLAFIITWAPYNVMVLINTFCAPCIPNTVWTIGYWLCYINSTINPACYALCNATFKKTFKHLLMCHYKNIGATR
The test is described as follows: Binding affinity to human cloned muscarinic receptor M2 expressed in CHO cells. In kind it is cell-based. Put shortly:
as §3

Sequence of Muscarinic acetylcholine receptor M3 (Homo sapiens, UniProt P20309) (P20309 whole entry): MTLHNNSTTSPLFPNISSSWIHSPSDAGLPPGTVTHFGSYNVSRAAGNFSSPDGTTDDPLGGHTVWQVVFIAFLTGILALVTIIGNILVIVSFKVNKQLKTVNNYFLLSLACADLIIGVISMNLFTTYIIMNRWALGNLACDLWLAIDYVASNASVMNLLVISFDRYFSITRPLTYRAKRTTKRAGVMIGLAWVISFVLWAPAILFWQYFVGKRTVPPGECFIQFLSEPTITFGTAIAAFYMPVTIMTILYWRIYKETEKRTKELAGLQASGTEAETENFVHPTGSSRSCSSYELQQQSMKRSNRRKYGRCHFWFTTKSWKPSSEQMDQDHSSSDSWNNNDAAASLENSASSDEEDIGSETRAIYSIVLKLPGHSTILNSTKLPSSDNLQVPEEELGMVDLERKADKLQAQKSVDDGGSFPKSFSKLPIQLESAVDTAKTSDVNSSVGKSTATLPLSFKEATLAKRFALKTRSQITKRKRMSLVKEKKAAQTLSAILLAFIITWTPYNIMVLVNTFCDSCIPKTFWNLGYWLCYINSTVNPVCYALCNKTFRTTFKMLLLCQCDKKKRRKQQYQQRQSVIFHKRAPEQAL
Sequence of Muscarinic acetylcholine receptor M3 (Cavia porcellus) (Q8VH26 1-587): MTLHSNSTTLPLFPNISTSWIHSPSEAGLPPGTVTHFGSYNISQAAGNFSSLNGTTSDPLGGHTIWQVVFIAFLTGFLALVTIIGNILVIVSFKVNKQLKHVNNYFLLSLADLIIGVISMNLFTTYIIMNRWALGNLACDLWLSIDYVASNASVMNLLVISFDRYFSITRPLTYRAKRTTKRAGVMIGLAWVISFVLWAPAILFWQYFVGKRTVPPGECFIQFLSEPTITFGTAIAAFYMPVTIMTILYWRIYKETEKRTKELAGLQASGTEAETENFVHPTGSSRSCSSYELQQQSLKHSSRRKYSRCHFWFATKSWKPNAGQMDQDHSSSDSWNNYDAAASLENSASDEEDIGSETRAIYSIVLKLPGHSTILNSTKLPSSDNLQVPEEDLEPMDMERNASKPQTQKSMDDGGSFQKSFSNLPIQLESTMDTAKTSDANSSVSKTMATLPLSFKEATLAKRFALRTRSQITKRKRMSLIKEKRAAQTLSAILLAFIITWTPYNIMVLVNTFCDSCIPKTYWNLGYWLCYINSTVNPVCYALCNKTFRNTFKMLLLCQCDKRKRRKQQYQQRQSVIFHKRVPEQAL
Sequence of Muscarinic acetylcholine receptor M3 (Cavia porcellus, UniProt Q8VH26) (Q8VH26 whole entry): as the sequence (Q8VH26 1-587) above

For the molecule `C[N+]1(C)[C@@H]2C[C@@H](OC(=O)[C@H](CO)c3ccccc3)C[C@H]1[C@@H]1O[C@@H]12` [METHSCOPOLAMINE], the Kb in test [1] is reported as 0.617 nM (antagonist).

The term Ki denotes the equilibrium dissociation constant of an inhibitor or competing ligand from its target. Lower therefore signals higher affinity. Broadly, the pKb is the Kb on a negative log10 scale, so that one unit is a factor of ten. Consider `CN1CCC[C@@H]1[C@@H]1CS[C@@](c2ccccc2)(C2CCCCC2)O1`, for which the Ki in [2] is listed as 0.912 nM (antagonist); in test [4], 1.45 nM (antagonist); in test [7], 1.2 nM (antagonist); in [9], 1.26 nM (antagonist); in [10] it was 4.47 nM (antagonist). Also, the negative-log Kb (pKb) in [3] was 5.98; in test [5], 7.13; in test [6] it was 7.95; in test [8], 7.65.
